Screening data as filed in PubChem.
CAL PDZ FP-1: blocks peptide binding to the human CAL PDZ domain; 300,000 compounds, 0.92% hits; inhibition, % at 24.9 µM; Q9HD26; purified CAL PDZ, TMR-peptide fluorescence polarization, 1 h;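 active = mean inhibition of at least 30% with at least half of replicates also reaching 30%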;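 also: 0% = DMSO neutral control and 100% = excess unlabeled competitor peptide PRC23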
SR-BI DiI-HDL act: enhances SR-BI lipid uptake from DiI-HDL. CHO ldlA[mSR-BI] cells, DiI-HDL uptake fluorescence, 3 h; 100 = double the neutral-control signal. activation, % at 12.5 µM. 320,000 compounds, 0.096% hits;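 active = mean replicate activation of at least 60% and every replicate at or above 60%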;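 also: 0% = median plate neutral-control signal and 100% = twice that signal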
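material = CHO ldlA[mSR-BI] cells | medium = Ham's F12 with 0.5% BSA, HEPES 25 mM, pH 7.4 | reagent = fluorescent DiI-HDL, 10 µg/mL final | compound dosing = single-point compound dose | incubation = 3 h, 37 °C | measured by = bottom-read fluorescence, 550/595 nm | measure = HDL uptake via cellular fluorescence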
SR-BI HDL uptake: inhibitors of mouse SR-BI mediated HDL lipid uptake | Q61009 | AID 488896 | ldlA[mSR-BI] CHO cells, DiI-HDL uptake fluorescence, 3 h | inhibition, % at 12.5 µM | 320,000 compounds, 0.96% hits;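 active = mean replicate inhibition of at least 70% and a set share of replicates each scoring 70 or more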;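 also: 0% = median of neutral control wells and 100% = median of positive control wells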
Target sequence (Q61009 whole entry, looked up): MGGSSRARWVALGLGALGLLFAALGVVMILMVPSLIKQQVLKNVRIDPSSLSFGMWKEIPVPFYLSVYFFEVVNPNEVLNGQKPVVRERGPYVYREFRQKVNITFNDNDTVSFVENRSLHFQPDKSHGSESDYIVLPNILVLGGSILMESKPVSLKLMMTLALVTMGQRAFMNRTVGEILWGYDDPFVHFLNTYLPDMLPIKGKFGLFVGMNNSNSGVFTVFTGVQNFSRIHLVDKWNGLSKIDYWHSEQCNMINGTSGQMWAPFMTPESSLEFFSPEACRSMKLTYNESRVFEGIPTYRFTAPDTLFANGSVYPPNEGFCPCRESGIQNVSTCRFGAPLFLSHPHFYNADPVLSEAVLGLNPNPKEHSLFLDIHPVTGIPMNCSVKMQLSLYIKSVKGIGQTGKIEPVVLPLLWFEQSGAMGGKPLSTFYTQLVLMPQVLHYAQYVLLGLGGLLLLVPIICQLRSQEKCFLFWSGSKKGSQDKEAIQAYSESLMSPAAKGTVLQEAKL
ARNT-TACC3 inh: disrupts binding between human ARNT and TACC3; Q9Y6A5; AlphaScreen His-ARNT PAS-B/GST-TACC3 binding, luminescence; TACC3 fragment carries E629A point mutation; inhibition, % at 9.99 µM; 390,000 compounds, 0.66% hits; AID 623870;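 active = mean inhibition of replicates at least 50% and at least half of replicates each reaching 50%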;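 also: 0% = complete ARNT plus TACC3 wells and 100% = ARNT alone without TACC3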
miR122 inh: miR-122 inhibition in Huh7 cells | Huh7 miR-122 Renilla luciferase sensor, 48 h; neutral wells = 0, positive control = 100 | activation (reporter increase), % at 12.5 µM | 340,000 compounds, 0.3% hits;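 active = mean replicate activation score at least 90 and every replicate individually at or above 90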;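 also: higher luciferase means less miR-122 activity so hits act as miR-122 inhibitors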
CAL PDZ FP-2: inhibitors of human CAL PDZ peptide binding. Q9HD26. purified CAL PDZ, TMR-peptide fluorescence polarization, 1 h. inhibition, % at 20 µM. 330,000 compounds, 0.02% hits. AID 504414;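 active = highest replicate inhibition of at least 40%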;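 also: plate controls were DMSO neutral control wells for no effect and unlabeled competitor peptide control wells for full effect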
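Read-out basis: mP drop reported as inhibition | Assay system: Tagged CAL PDZ protein CerCALP, purified | Benchmarks: Unlabelled peptide for full inhibition, DMSO wells as neutral | Schedule: 1 h incubation at room temperature before polarization reading | Buffer or medium: Sodium phosphate/NaCl buffer pH 7.4 with TCEP, IgG, Thesit | Doses: Single point, 20 µM | Measured by: Fluorescence polarization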
* = called active by the depositor; x = no result given; [ ] = dose if it differs, or a comment. Sampled rows, rich in hits. Any-hit rate of the full collection: about 2.1%.

SMILES	CAL PDZ FP-1	SR-BI DiI-HDL act	SR-BI HDL uptake	ARNT-TACC3 inh	miR122 inh	CAL PDZ FP-2
COc1ccc(C(=O)O)cc1S(=O)(=O)N1CCCc2ccccc21	-3.5	-7.5	7.5	11.4*	-0.1	-4.6
CCOC(=O)Cc1nnc(NC(=O)C(CC)Sc2nc(C)cc(=O)[nH]2)s1 (stereo not drawn)	x	-10.5	10.5	45.5*	4.8	0.0
COC(=O)c1ccc(CSc2ccc3nnc(-c4ccccn4)n3n2)o1	-1.7	9.7	-9.7	58.0*	-2.8	-0.6
COc1ccccc1-c1cnn2c(NCc3ccccc3)cc(C)nc12	1.5	1.5	-1.5	-5.7	7.5	0.0
O=[N+]([O-])c1ccc(C2=NN(CCO)C(=Nc3ccc(OC(F)(F)F)cc3)SC2)cc1	30.7*	6.6	-6.6	2.7	x	0.1
CCOc1cc(-c2nnc(-c3ccco3)o2)cc(OCC)c1OCC	x	-77.1	77.1*	-6.2	0.2	0.3
Cc1ccc(S(=O)(=O)Cn2nnnc2C(c2ccccc2)N2CCN(c3ncccn3)CC2)cc1 (stereo not drawn)	-1.2	-2.4	2.4	-3.0	53.8	0.9
O=C(NCCc1ccccc1)c1ccc2c(c1)N(Cc1ccccc1)C(=O)CS2=O (stereo not drawn)	3.1	-1.1	1.1	1.9	8.4	0.2
CN(C)S(=O)(=O)c1cccc(NC(=S)N/N=C/c2cc(Br)ccc2O)c1	-3.0	x	x	62.4*	15.6	-0.5
COc1ccc(NC(=O)N(C)C[C@H]2Oc3ccc(NC(=O)Nc4ccc5c(c4)OCO5)cc3CC(=O)N([C@@H](C)CO)C[C@H]2C)cc1	x	x	x	2.4	-3.8[16.7 µM]	x
O=C(NCCN1CCOCC1)c1cccc(S(=O)(=O)Nc2cc(Cl)ccc2Cl)c1	-1.8	10.9	-10.9	-0.2	-4.6	-1.2
O=S(=O)(NCCc1ccc(F)cc1)c1cc(C(F)(F)F)ccc1Br	-4.1	8.1	-8.1	-11.6	126.9*	0.1
CC[C@H]1C=C[C@@H](C(C(=O)OC)C(=O)OC)CN1C(C)=O	-3.4	-7.7	7.7	44.6	3.0	-0.4
Cc1ccccc1Nc1c(-c2ccccn2)nc2c(C)cccn12	0.0	x	x	26.8	4.5	-0.3
N#Cc1ccc(NC(=S)NCCN2CCOCC2)cc1	91.2*	11.0	-11.0	1.6	-2.4	-0.9
C[C@@H]1CN([C@@H](C)CO)C(=O)c2cc(NC(=O)c3ccccc3)ccc2O[C@@H](C)CCCCO[C@@H]1CN(C)Cc1ccncc1	x	x	x	25.4	12.7[16.7 µM]	x
CCCn1nnnc1NCc1cccc(Cl)c1	80.2*	11.4	-11.4	-5.6	1.1	-6.6
COC(=O)[C@H]1[C@H](CO)[C@H]2Cn3c(ccc(C4=CCCC4)c3=O)[C@H]2N1CC1CCOCC1	x	x	x	6.3	x	x
O=C(CCN1C(=O)c2cccc3cccc(c23)C1=O)N1CCN(Cc2ccc3c(c2)OCO3)CC1	-2.8	-74.3	74.3*	3.7	-3.8	x
CC(C)(C)NC(=O)/C(=C\c1ccccc1F)NC(=O)c1ccc([N+](=O)[O-])cc1	70.1*	-1.1	1.1	-3.9	x	-1.4
O=c1[nH]c(=O)n(C2CCCCCC2)c(O)c1C=NCc1ccc(F)cc1	34.0*	8.5	-8.5	6.2	-4.6	-6.8
CC=Cc1ccc2n(c1=O)C[C@@H]1[C@@H](CO)[C@H](C(=O)NCCc3ccncc3)N(Cc3cncnc3)[C@H]21 (mixture of isomers)	x	x	x	0.5	6.9[16.7 µM]	x
COc1ccc(-c2c(-c3cc(OC)cc(OC)c3)n(C)c3ccc(-c4ccc5cc[nH]c5c4)cc23)cc1	-2.2	-85.1	85.1*	1.3	16.0	-0.1
Cc1ccc2[nH]c(=O)c(C3C(C#N)=C(N)Oc4c3ccc3cccnc43)cc2c1 (stereo not drawn)	-2.5	22.7	-22.7	50.0*	3.2	-2.8
COc1ccc(OCC(=O)Nc2ccccc2C(=O)N2CCOCC2)cc1	51.2*	17.6	-17.6	-4.9	x	18.9
SMILES	CAL PDZ FP-1	SR-BI DiI-HDL act	SR-BI HDL uptake	ARNT-TACC3 inh	miR122 inh	CAL PDZ FP-2
Cc1ccc(NS(=O)(=O)c2cc(C(=O)Nc3cccc([N+](=O)[O-])c3)ccc2C)cc1	1.2	-57.7	57.7	-1.8	131.4*	0.0
O=C(Cn1cnc([N+](=O)[O-])n1)N/N=C/c1cccc2ccccc12	-1.4	11.7	-11.7	x	x	-3.3
COC(=O)CC1C(=O)NCCN1C(=O)c1ccc([N+](=O)[O-])cc1 (stereo not drawn)	69.6*	0.6	-0.6	2.8	-1.7	-1.2
O=C(N/N=C/c1ccc(Br)s1)c1cccnc1	-1.2	21.0	-21.0	12.7	4.7	-3.3
COCCOC(=O)c1c(C)oc2ccc(NS(=O)(=O)c3ccc(C)cc3)cc12	-7.7	-3.2	3.2	-5.8	103.2*	-3.3
CCCC(=O)NC(c1ccc(C(C)C)cc1)c1ccc2cccnc2c1O (stereo not drawn)	-1.9	-22.4	22.4	-1.6	x	-0.6
CCC(=O)N1C[C@@H](C)[C@H](OC)CN(C)C(=O)c2ccc(NC(=O)C3CCOCC3)cc2OC[C@H]1C	x	x	x	-3.0	8.2[16.7 µM]	x
COc1ccc(CN(C)C[C@H]2OCCCC[C@H](C)Oc3ccc(N(C)C)cc3C(=O)N([C@H](C)CO)C[C@@H]2C)cc1	x	x	x	-5.0	3.6[16.7 µM]	x
COc1ccc(/C(C)=N\Nc2nc(-c3ccccc3)cc(=O)[nH]2)cc1	-9.4	-72.7	72.7*	10.2	-1.9	0.3
O=C(C[C@H]1C[C@H]2c3cc(NC(=O)CC4CC4)ccc3O[C@H]2[C@@H](CO)O1)NCc1cccc(F)c1	x	x	x	-3.2	-0.4[16.7 µM]	x
O=C(CC(=O)c1ccccc1)CC(O)(C=Cc1ccccc1)c1ccccc1 (stereo not drawn)	51.8*	-14.4	14.4	-15.4	-3.7	0.2
CC(C)n1cc(NC(=O)c2cc(-c3ccccc3)on2)cn1	-0.8	-13.1	13.1	-4.6	113.9*	-2.1
CN(C)CCCN=Cc1c(-c2ccccc2)[nH]n(-c2nc3ccccc3s2)c1=O	3.2	-5.6	5.6	4.9	-5.4	-2.8
Cc1nn(-c2cc(C(F)(F)F)ccc2Cl)c2nc(C(F)(F)F)[nH]c(=O)c12	0.7	9.1	-9.1	-0.8	0.9	-2.4
Cc1ccc(/C=N/NC(=O)c2ccc(NC(=O)c3ccc(Cl)cc3)cc2)o1	-6.6	-49.9	49.9	-7.6	x	-2.5
C[C@@H]1CCCCO[C@@H](CN(C)CC2CCCCC2)[C@@H](C)CN([C@H](C)CO)C(=O)c2cc(NC(=O)CCC(F)(F)F)ccc2O1	x	x	x	1.7	103.8*[16.7 µM]	x
Cc1nnc(SCC(=O)c2ccc(S(=O)(=O)N3CCOCC3)cc2)n1-c1ccccc1	73.2*	21.1	-21.1	-31.9	1.6	0.8
COc1ccccc1NS(=O)(=O)c1cc(C(=O)NCc2ccco2)ccc1C	x	-5.9	5.9	2.4	109.9*	-1.0
Cc1ccc(NC(=O)CCc2c(C)nn(-c3ccc(N4CCOCC4)nn3)c2C)cc1C	-6.6	-79.2	79.2*	5.1	-6.6	-4.5
